Activity calls are given as the source filed them.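 Rule for the calls: active = IC50 at or below 1 µM; inactive = the rest.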
Biological target: Protein-arginine deiminase type-4 (Homo sapiens) (UniProt Q9UM07)
Experiment: PAD4 enzyme inhibition potency, late-stage follow-up, biochemical, BAEE substrate, citrulline absorbance, 0-500 µM range (AID 588421)
Settings: recombinant PAD4, BAEE citrulline colorimetric absorbance
In short: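 Material: recombinant PAD4 enzyme. Quantity: PAD4 enzyme at 0.2 µM. Medium: Tris buffer at pH 7.6 with 10 mM CaCl2 and 2 mM DTT. Reagent: 10 mM BAEE. Times: 15 min preincubation (37 °C), 15 min reaction. Signal: citrulline absorbance, 540 nm. Measure: IC50 from fitted fractional PAD4 activity, citrulline standard curve.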

Sequence of Protein-arginine deiminase type-4 (Homo sapiens) (Q9UM07 whole entry, looked up): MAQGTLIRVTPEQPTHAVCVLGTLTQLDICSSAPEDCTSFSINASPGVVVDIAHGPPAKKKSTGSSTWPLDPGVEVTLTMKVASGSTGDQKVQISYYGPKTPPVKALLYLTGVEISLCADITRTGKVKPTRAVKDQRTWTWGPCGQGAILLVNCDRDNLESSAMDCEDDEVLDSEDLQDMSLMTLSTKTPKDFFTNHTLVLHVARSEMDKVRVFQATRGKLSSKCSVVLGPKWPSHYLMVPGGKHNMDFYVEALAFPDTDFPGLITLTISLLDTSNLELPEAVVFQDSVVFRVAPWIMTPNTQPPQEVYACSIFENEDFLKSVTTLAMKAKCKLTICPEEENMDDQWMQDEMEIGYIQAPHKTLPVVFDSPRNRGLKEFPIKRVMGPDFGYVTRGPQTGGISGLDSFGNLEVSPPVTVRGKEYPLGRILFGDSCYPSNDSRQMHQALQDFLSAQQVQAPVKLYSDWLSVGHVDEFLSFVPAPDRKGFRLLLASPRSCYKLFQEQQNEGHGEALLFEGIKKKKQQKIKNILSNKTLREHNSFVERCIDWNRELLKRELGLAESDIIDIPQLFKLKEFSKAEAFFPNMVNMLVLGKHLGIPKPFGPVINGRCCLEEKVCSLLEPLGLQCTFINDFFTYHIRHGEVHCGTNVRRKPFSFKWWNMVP

SMILES: COC(=O)c1nc(C(=O)OC)c(NC(C)=O)c(-c2ccccc2Br)c1C
- IC50: inactive
